For experiment [1], the target named is 5-hydroxytryptamine receptor 2A (Rattus norvegicus, UniProt P14842). As to the kind of experiment: Ability to bind to central serotonin 5-hydroxytryptamine 2A receptor in vitro in cortex of the rat brain using [3H]ketanserin radioligand. Type of experiment: tissue-based. An outline of the steps: (§1)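 Competition binding in rat brain tissue: hippocampus with [3H]-8-OH-DPAT (5-HT1A); cortex with [3H]-ketanserin (5-HT2A) or [3H]-prazosin (α1). Ki from at least three experiments using 10–14 concentrations (10⁻¹⁰–10⁻⁵ M), each in triplicate.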

Experiment [2] concerns the target T1, 5-hydroxytryptamine receptor 1A (Rattus norvegicus, UniProt P19327).
T1 sequence (P19327 whole entry): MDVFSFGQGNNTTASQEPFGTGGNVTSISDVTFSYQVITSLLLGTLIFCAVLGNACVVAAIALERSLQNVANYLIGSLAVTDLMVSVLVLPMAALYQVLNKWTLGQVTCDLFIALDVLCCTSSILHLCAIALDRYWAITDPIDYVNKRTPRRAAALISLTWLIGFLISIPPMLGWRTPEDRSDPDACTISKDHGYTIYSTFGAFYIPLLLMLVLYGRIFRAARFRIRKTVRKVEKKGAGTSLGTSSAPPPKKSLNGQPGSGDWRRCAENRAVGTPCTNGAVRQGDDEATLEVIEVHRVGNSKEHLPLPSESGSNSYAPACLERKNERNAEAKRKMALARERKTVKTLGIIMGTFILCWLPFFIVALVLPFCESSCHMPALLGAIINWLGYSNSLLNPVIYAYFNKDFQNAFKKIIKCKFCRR
Briefly: Ability to bind to central serotonin 5-hydroxytryptamine 1A receptor in vitro in hippocampus of the rat brain using [3H]8-OH-DPAT radioligand. Type of experiment: tissue-based. The procedure, abridged: as §1

The target in experiment [3] is 5-hydroxytryptamine receptor 1A (Rattus norvegicus) (UniProt P19327). Briefly: Ability inhibit symptoms induced by 8-OH-DPAT was regarded as postsynaptic 5-HT1A receptor antagonistic activity; Antagonist. To be noted: filed as antagonist.
Experiment [4] addresses T2, Adrenergic receptor alpha-1 (Rattus norvegicus, UniProt P15823+P23944+P43140).
T2 sequence (P15823 whole entry): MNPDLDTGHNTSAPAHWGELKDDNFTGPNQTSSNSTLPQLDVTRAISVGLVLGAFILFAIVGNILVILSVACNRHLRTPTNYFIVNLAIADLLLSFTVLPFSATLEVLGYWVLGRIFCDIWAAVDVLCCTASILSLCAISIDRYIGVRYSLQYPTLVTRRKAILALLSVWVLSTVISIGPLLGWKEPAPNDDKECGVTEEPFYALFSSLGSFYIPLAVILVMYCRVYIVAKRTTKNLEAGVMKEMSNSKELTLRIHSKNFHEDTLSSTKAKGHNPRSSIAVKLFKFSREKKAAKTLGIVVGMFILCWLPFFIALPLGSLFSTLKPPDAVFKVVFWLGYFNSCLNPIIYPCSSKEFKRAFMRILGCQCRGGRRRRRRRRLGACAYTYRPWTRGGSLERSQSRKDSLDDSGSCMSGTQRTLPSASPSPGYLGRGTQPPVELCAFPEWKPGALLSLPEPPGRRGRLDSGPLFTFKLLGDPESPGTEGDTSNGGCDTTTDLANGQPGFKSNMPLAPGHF
T2 sequence (P23944 whole entry): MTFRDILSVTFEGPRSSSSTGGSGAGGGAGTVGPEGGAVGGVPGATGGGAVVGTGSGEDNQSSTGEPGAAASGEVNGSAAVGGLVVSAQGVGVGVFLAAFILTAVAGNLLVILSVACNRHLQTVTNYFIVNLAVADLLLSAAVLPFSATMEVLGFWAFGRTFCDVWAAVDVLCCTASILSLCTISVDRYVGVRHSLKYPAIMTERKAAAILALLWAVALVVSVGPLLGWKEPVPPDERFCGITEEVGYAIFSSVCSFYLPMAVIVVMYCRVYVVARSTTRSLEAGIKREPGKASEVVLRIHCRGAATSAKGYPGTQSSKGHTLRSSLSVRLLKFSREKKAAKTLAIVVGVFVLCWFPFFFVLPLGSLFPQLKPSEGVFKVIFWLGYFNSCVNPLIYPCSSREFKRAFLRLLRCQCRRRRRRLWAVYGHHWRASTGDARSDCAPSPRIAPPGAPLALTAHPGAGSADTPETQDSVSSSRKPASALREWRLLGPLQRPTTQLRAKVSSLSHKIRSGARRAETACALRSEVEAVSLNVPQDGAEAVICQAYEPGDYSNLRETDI
T2 sequence (P43140 whole entry): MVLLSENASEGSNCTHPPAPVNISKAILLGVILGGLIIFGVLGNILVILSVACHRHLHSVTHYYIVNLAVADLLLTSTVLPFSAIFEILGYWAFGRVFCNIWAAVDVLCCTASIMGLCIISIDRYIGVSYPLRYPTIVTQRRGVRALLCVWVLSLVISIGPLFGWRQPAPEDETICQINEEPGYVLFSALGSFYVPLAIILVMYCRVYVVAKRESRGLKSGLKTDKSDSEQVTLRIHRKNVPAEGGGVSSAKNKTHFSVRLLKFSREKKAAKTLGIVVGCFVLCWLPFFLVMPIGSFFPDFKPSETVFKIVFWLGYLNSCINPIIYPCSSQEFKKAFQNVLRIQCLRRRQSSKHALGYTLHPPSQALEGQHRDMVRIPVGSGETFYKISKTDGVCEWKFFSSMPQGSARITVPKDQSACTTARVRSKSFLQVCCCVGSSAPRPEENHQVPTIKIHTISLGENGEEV
As to the kind of experiment: Ability to bind to alpha-1 adrenergic receptor in vitro in cortex of the rat brain using [3H]prazosin radioligand. Type of experiment: tissue-based. An outline of the steps:
as §1

The species named for the next experiment is Mus musculus. Briefly: Ability to inhibit 8-OH-DPAT-induced hypothermia was taken as a measure of presynaptic antagonistic activity; Antagonist. Type of experiment: functional, organism-based. To be noted: filed as antagonist.
In another experiment the target is D(2) dopamine receptor (Rattus norvegicus, UniProt P61169). As to the kind of experiment: Ability to bind to Dopamine receptor D2 in vitro in rat sriatal membranes using [3H]spiperone radioligand. It is filed as cell membranes. The procedure, abridged:
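Rat striatal membranes with [3H]spiperone; ketanserin 50 nM in buffer to block 5-HT2A binding; nonspecific binding with (±)-butaclamol 5 μM; 50 mM potassium phosphate pH 7.4; 37 °C, 30 min; vacuum filtration onto glass fiber, scintillation counting. Ki via Cheng-Prusoff from ≥3 experiments, 10 concentrations in triplicate.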

Experiment [5] concerns the target T3, 5-hydroxytryptamine receptor 1A (Mus musculus) (UniProt Q64264).
T3 sequence (whole entry): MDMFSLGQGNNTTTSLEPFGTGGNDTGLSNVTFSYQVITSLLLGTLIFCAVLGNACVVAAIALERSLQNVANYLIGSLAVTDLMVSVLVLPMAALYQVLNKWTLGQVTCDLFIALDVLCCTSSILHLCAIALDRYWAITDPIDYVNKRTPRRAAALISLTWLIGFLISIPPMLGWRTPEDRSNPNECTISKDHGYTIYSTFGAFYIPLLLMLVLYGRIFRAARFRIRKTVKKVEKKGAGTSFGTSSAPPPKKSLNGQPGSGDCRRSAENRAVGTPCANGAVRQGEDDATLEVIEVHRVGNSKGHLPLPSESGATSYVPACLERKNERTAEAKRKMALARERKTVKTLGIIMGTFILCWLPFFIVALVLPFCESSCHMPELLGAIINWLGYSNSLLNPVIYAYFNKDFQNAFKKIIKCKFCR
Briefly: The hypothermia produced in mice was regarded as a measure of presynaptic 5-HT1A receptor agonistic activity; Agonist. It is filed as functional. To be noted: filed as agonist.

The target of experiment [6] is 5-hydroxytryptamine receptor 2A (Mus musculus) (UniProt P35363). Briefly: The ability to antagonize head twitches in mice, observed after administration of (+/-)- DOI, was used to evaluate 5-HT2A receptor antagonistic property; Antagonist. It is filed as functional, organism-based. To be noted: filed as antagonist. An outline of the steps:
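Male Albino Swiss mice habituated 20 min in glass cages; compounds ip (1% Tween 80) 60 min before (±)-DOI 2.5 mg/kg; head twitches counted for 20 min after DOI. ID50 by Litchfield-Wilcoxon.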

Chain of 5-hydroxytryptamine receptor 2A (P14842 whole entry): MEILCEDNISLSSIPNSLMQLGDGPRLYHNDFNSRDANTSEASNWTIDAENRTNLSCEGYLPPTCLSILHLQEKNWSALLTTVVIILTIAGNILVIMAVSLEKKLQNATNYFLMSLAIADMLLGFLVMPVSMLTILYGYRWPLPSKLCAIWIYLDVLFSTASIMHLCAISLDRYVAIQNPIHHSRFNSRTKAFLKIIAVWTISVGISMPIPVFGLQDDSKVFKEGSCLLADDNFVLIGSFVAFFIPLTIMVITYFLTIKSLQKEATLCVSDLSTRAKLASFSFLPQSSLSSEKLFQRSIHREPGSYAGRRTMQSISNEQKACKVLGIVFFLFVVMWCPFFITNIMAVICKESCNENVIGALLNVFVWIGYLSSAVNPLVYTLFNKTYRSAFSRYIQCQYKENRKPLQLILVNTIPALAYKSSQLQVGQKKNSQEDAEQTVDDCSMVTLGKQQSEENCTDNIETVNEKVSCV
Chain of D(2) dopamine receptor (P61169 whole entry): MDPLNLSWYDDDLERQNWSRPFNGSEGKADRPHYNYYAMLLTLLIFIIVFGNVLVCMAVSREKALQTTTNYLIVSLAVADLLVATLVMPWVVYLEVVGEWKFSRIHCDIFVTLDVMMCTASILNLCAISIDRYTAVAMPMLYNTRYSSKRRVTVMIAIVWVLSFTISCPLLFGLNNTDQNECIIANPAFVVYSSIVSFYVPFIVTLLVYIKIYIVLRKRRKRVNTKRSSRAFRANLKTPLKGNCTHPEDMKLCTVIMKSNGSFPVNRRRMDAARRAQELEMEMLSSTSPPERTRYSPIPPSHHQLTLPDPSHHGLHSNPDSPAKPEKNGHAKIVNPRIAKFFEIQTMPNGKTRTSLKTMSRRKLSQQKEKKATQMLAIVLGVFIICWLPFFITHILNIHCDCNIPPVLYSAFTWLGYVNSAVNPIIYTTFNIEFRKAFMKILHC
Chain of 5-hydroxytryptamine receptor 2A (Mus musculus) (P35363 whole entry): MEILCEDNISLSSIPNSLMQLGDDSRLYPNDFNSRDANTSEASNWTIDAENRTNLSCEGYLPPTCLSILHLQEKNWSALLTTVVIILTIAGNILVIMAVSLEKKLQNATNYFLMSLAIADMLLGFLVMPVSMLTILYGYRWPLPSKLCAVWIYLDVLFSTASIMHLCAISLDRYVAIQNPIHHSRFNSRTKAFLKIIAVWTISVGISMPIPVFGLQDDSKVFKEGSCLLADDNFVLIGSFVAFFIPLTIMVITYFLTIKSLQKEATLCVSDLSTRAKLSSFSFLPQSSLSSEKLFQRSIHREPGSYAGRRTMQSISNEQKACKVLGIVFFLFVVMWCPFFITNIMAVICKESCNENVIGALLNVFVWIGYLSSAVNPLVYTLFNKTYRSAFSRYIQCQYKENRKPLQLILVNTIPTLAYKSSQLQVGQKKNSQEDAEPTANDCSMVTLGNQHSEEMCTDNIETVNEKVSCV

`COc1ccccc1N1CCN(CCNc2ccn3c(n2)nc2c3c(=O)n(C)c(=O)n2C)CC1`: the Ki in experiment [1] was found to be 246 nM; in experiment [2], 1.1 nM; in experiment [4], 58 nM; at D(2) dopamine receptor it was 1330 nM. Moreover, the Functional profile result (in experiment [3]; in the experiment listed under Mus musculus) was “Antagonist” each time.

In the case of `COc1ccccc1N1CCN(CCNc2nc3nc4c(c(=O)n(C)c(=O)n4C)n3cc2Br)CC1`, the Ki was found to be 86 nM in experiment [1], 62 nM in experiment [2], 62 nM in experiment [4] and 226 nM at D(2) dopamine receptor. Besides, the Functional profile result was “Agonist” in experiment [5] and “Antagonist” in experiment [3].

Regarding `Cn1c(=O)c2c(nc3nc(NCCCN4CCN(c5cccc(Cl)c5)CC4)c(Br)cn32)n(C)c1=O`, the Ki was 85 nM in experiment [1], 49 nM in experiment [2], 46 nM in experiment [4] and 264 nM on D(2) dopamine receptor. Besides, the results for the Functional profile result in experiment [5], in experiment [3] and in experiment [6] were “Agonist”, “Antagonist” and “Antagonist”, respectively.

In the case of `Cn1c(=O)c2c(nc3n2CCCN3CCCCN2CCN(c3ccccc3)CC2)n(C)c1=O`, the Ki in experiment [1] turned out to be 243 nM; in experiment [2], 2.1 nM.

Turning to `COc1ccccc1N1CCN(CCCNc2nc3nc4c(c(=O)n(C)c(=O)n4C)n3cc2Br)CC1`, the Ki in experiment [1] was determined as 880 nM; in experiment [2], 36 nM; in experiment [4], 38 nM; at D(2) dopamine receptor, 325 nM. The values for the Functional profile entry in experiment [5] and in experiment [3] were “Agonist” and “Antagonist”, respectively.

Take `COc1ccccc1N1CCN(CCCNc2ccn3c(n2)nc2c3c(=O)n(C)c(=O)n2C)CC1`: the Ki in experiment [1] came to 835 nM; in experiment [2], 34 nM; in experiment [4], 33 nM; at D(2) dopamine receptor, 1170 nM. Further, in experiment [3], the Functional profile entry is “Antagonist”.

In the case of `COc1ccccc1N1CCN(CCCn2c(=O)ccn3c4c(=O)n(C)c(=O)n(C)c4nc23)CC1`, the Ki in experiment [1] turned out to be 3880 nM; in experiment [2] it was 10.4 nM.

On to `Cn1c(=O)c2c(nc3nc(NCCCN4CCN(c5ccccc5)CC4)ccn32)n(C)c1=O`, for which the Ki came out at 72 nM in experiment [1], 19 nM in experiment [2], 25 nM in experiment [4] and 430 nM at D(2) dopamine receptor. For the same compound, the Functional profile result (in experiment [3]; in experiment [6]; in the experiment listed under Mus musculus) was “Antagonist” throughout.

In the case of `Cn1c(=O)c2c(nc3nc(NCCN4CCN(c5cccc(Cl)c5)CC4)c(Br)cn32)n(C)c1=O`, the Ki in experiment [1] turned out to be 64 nM; in experiment [2], 68 nM; at D(2) dopamine receptor it was 165 nM. Also, the Functional profile entry in experiment [3] and in experiment [6] was “Antagonist” each time.

Regarding `Cn1c(=O)c2c(nc3nc(NCCN4CCN(c5cccc(Cl)c5)CC4)ccn32)n(C)c1=O`, the Ki in experiment [1] amounted to 234 nM; in experiment [2] it was 23 nM; in experiment [4], 29 nM; at D(2) dopamine receptor it was 182 nM. For the same compound, the Functional profile entry in experiment [5] was “Agonist”; in experiment [3], “Antagonist”.

With `Cn1c(=O)c2c(nc3nc(NCCN4CCN(c5ccccc5)CC4)c(Br)cn32)n(C)c1=O`, the Ki in experiment [1] is 440 nM; in experiment [2] it was 87 nM; at D(2) dopamine receptor, 1240 nM. The Functional profile result in experiment [3] was “Antagonist”.

For the compound `Cn1c(=O)c2c(nc3n(CCCN4CCN(c5ccccc5)CC4)c(=O)ccn23)n(C)c1=O`, the Ki in experiment [1] amounted to 4680 nM; in experiment [2] it was 25 nM.

Turning to `Cn1c(=O)c2c(nc3nc(NCCCN4CCN(c5cccc(Cl)c5)CC4)ccn32)n(C)c1=O`, the Ki in experiment [1] was 56 nM; in experiment [2], 46 nM; in experiment [4] it was 21 nM; on D(2) dopamine receptor, 94 nM. The Functional profile entry is “Agonist” in experiment [5], “Antagonist” in experiment [3] and “Antagonist” in experiment [6].

In the case of `COc1ccccc1N1CCN(CCCN2CCCn3c2nc2c3c(=O)n(C)c(=O)n2C)CC1`, the Ki in experiment [1] is 562 nM; in experiment [2] it was 17.2 nM.

By Ki is commonly meant a measure of affinity in units of concentration, obtained from inhibition or displacement.

Values taken from ChEMBL document CHEMBL1137076, “New arylpiperazine 5-HT(1A) receptor ligands containing the pyrimido[2,1-f]purine fragment: synthesis, in vitro, and in vivo pharmacological evaluation” (J Med Chem, 2004).
